Series [1] can be described thus: folding enthalpy; higher = less favourable; fluorescence melt of hairpins on a sequencing array, two-state fit. Particulars: sodium 0.088 M. The gist of the method: (§1)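 Melting temperature and folding enthalpy were derived from bootstrapped two-state fits. The fitted temperatures were raised by 9.35 °C to agree with UV melts, and four replicates were combined by inverse variance. The underlying data were Cy3 fluorescence images of library hairpins, with annealed Cy3 and quencher oligos, on a sequenced MiSeq flow cell in 50 mM Na-HEPES pH 8.0, 25 mM NaCl, taken in 2.5 °C steps up to 60 °C, normalised to pre-quench Cy3 and to control constructs.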

Series [2] is described as follows: melting temperature; fluorescence melt of hairpins on a sequencing array, two-state fit, raised by 9.35 °C to match UV melts. To be noted: sodium 0.088 M. A digest of the protocol:
as §1

With GATCTGATGTCAGATC ((((((....)))))), the folding enthalpy in series [1] is -53.1 kcal/mol. In addition, in series [2], the Tm was determined as 49.1 °C.
On the same counts, the results for GATCTGATTTCAGATC ((((((....)))))) are -34.4 kcal/mol and 51.4 °C.
On the same counts, the results for GATCTGCAAGCAGATC ((((((....)))))) are -40.2 kcal/mol and 57.6 °C.
On the same counts, the results for GATCTGCACCAGATC ((((((...)))))) are -41.8 kcal/mol and 47.9 °C.
GATCTGCAGCAGATC ((((((...)))))): the folding enthalpy in series [1] is -35 kcal/mol. In addition, the Tm in series [2] is 49.2 °C.
On the same counts, the results for GATCTGCAGTCAGATC ((((((....)))))) are -34.5 kcal/mol and 49.2 °C.
For GATCTGCCACCAGATC ((((((....)))))), in that order: -35.1 kcal/mol and 48.7 °C.
In the case of GATCTGCCTCCAGATC ((((((....)))))), in series [1], the folding enthalpy was -32.6 kcal/mol. Moreover, the Tm in series [2] amounted to 46.3 °C.
With GATCTGCCTGCAGATC ((((((....)))))), the folding enthalpy in series [1] is -43.3 kcal/mol. The Tm in series [2] turned out to be 62.6 °C.
Take GATCTGCTACAGATC ((((((...)))))): the folding enthalpy in series [1] is -29.6 kcal/mol. The Tm in series [2] is 49.6 °C.
Regarding GATCTGCTATCAGATC ((((((....)))))), in series [1], the folding enthalpy was -35.3 kcal/mol. Moreover, in series [2], the Tm was found to be 49.6 °C.
On the same counts, the results for GATCTGCTGGCAGATC ((((((....)))))) are -43.6 kcal/mol and 62.5 °C.
For GATCTGCTTGCAGATC ((((((....)))))), in that order: -40.1 kcal/mol and 67.3 °C.
For GATCTGGAACAGATC ((((((...)))))), in that order: -37.7 kcal/mol and 58.8 °C.
Consider GATCTGGAACCAGATC ((((((....)))))), for which the folding enthalpy in series [1] was -38.5 kcal/mol. Also, the Tm in series [2] was 53.9 °C.
For GATCTGGACTCAGATC ((((((....)))))), in that order: -46.3 kcal/mol and 53.1 °C.
On to GATCTGGCCCAGATC ((((((...)))))), for which, in series [1], the folding enthalpy was -35.1 kcal/mol. For the same sequence, the Tm in series [2] came to 49.7 °C.
On the same counts, the results for GATCTGGCCCCAGATC ((((((....)))))) are -49.3 kcal/mol and 52.9 °C.
On the same counts, the results for GATCTGGCCTCAGATC ((((((....)))))) are -41.7 kcal/mol and 51.7 °C.
As for GATCTGGCTCCAGATC ((((((....)))))), the folding enthalpy in series [1] is -39.4 kcal/mol. Besides, the Tm in series [2] turned out to be 53.1 °C.
As for GATCTGGGAAACCGGATC ((((.((....)).)))), the folding enthalpy in series [1] was -44.8 kcal/mol. The Tm in series [2] came to 49.8 °C.
As to GATCTGGGACCAGATC ((((((....)))))), the folding enthalpy in series [1] was -43.4 kcal/mol. In addition, the Tm in series [2] worked out at 54.7 °C.
For GATCTGGGGACAGATC ((((((....)))))), in that order: -31.4 kcal/mol and 54.3 °C.
On the same counts, the results for GATCTGGGGCAGATC ((((((...)))))) are -29.4 kcal/mol and 46.5 °C.
On the same counts, the results for GATCTGGGGCCAGATC ((((((....)))))) are -47.6 kcal/mol and 50.5 °C.
As for GATCTGGGTCCAGATC ((((((....)))))), in series [1], the folding enthalpy is -42.5 kcal/mol. Moreover, the Tm in series [2] was determined as 52.7 °C.
On the same counts, the results for GATCTGGTCCAGATC ((((((...)))))) are -33.4 kcal/mol and 50.8 °C.
For GATCTGGTCCCAGATC ((((((....)))))), in that order: -39.6 kcal/mol and 54.1 °C.
For GATCTGGTCGCAGATC ((((((....)))))), in that order: -24.9 kcal/mol and 52.4 °C.
Turning to GATCTGGTGGCAGATC ((((((....)))))), the folding enthalpy in series [1] was -33.9 kcal/mol. Besides, the Tm in series [2] was 50.1 °C.
As for GATCTGGTTACAGATC ((((((....)))))), the folding enthalpy in series [1] was -40.1 kcal/mol. In addition, in series [2], the Tm worked out at 59.1 °C.
As for GATCTGTAATCAGATC ((((((....)))))), the folding enthalpy in series [1] is -37.6 kcal/mol. Moreover, the Tm in series [2] is 48.2 °C.
On the same counts, the results for GATCTGTACCCAGATC ((((((....)))))) are -36.4 kcal/mol and 47.5 °C.
On the same counts, the results for GATCTGTAGGCAGATC ((((((....)))))) are -45 kcal/mol and 51.9 °C.
For GATCTGTATACAGATC ((((((....)))))), in that order: -40.8 kcal/mol and 54.3 °C.
In the case of GATCTGTATCCAGATC ((((((....)))))), the folding enthalpy in series [1] is -40.3 kcal/mol. For the same sequence, the Tm in series [2] turned out to be 47.4 °C.
For GATCTGTATTCAGATC ((((((....)))))), in that order: -36.3 kcal/mol and 50.4 °C.
For GATCTGTCACAGATC ((((((...)))))), in that order: -36.2 kcal/mol and 50.6 °C.

(Values after the array DNA melting data of Ke et al. (doi:10.1101/2024.01.08.574731).)
